Residue numbers refer to the chain shown, from its start. “Also recorded” adds a separate entry of the source.

Data on one compound can be found in article PMC3268193 (British Journal of Pharmacology, 2012).

One assay deals with T1, human P2X2 receptor WT (Homo sapiens, UniProt Q9UBL9).
T1 sequence (Q9UBL9 1-471): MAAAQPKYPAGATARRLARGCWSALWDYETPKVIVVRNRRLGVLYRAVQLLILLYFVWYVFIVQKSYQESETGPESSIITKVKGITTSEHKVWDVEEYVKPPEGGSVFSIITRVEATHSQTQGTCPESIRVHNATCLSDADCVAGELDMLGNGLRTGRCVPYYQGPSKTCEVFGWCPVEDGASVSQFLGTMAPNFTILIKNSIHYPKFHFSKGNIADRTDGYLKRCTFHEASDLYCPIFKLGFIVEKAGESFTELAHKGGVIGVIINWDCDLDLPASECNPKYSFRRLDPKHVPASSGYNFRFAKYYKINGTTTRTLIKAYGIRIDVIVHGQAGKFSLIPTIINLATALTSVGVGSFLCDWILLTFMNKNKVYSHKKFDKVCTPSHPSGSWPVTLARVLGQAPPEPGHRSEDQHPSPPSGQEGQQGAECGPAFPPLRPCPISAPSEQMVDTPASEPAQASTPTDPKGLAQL
The experiment in a line: Two-electrode voltage clamp, WT P2X2 receptor in Xenopus oocytes. The class given is cell-based. To be noted: P2X2 WT.

The target in another assay is T2, human P2X1 receptor WT (Homo sapiens, UniProt P51575).
T2 sequence (P51575 1-399): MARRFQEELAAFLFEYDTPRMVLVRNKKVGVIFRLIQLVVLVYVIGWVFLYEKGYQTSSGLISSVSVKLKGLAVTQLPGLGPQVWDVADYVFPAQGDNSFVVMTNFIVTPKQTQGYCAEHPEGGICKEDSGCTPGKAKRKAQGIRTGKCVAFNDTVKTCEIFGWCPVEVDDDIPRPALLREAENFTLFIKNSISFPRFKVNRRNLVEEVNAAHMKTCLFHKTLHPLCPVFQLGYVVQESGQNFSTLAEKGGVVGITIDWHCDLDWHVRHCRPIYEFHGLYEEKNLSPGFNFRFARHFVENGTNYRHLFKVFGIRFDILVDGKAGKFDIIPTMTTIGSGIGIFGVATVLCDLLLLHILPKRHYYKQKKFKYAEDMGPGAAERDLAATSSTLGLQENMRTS
The experiment in a line: Two-electrode voltage clamp, WT P2X1 receptor in Xenopus oocytes. The assay is classed as cell-based. On the technique in general: In two-electrode clamp one electrode senses voltage and the other passes current.

Assay [1] concerns the target T3, P2X2 receptor mutant D136K (Homo sapiens, UniProt Q9UBL9, D148K).
T3 sequence (Q9UBL9 1-471 D148K): T1 sequence (Q9UBL9 1-471) with D148K
The experiment in a line: Two-electrode voltage clamp, P2X2 mutant D136K. To be noted: read-out: ATP EC50. The class given is cell-based.

Assay [2] addresses Dictyostelium P2X receptors. To be noted: read-out: EC50 for ATP; ref Ludlow et al., 2009; cited from earlier work.
The target in another assay is T4, DelD P2X1 receptor (Homo sapiens, UniProt P51575, D154F/DEL118-152/DEL160-165/K157P/V156D).
T4 sequence (P51575 with tags, fused parts or gaps DEL118-152/D154F/V156D/K157P/DEL160-165): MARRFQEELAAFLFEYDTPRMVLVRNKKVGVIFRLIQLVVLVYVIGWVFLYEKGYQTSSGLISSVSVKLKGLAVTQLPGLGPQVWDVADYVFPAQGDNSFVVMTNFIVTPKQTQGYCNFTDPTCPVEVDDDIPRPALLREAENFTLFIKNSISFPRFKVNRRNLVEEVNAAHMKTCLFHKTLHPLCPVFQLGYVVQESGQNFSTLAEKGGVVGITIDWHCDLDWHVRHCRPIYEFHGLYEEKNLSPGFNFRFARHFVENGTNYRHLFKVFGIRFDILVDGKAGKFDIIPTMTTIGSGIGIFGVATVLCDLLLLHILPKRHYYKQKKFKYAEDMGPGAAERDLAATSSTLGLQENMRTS
Briefly: Two-electrode voltage clamp, deletion mutant DelD P2X1. The assay is classed as cell-based. To be noted: ATP up to 10 mM. A digest of the protocol: (§1)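 Human P2X1 deletion-mutant cRNA made by T7 in vitro transcription and injected into stage V Xenopus laevis oocytes. Oocytes kept at 18°C in ND96 (pH 7.5, with gentamicin) and recorded 2–6 days later. Two-electrode voltage clamp at −60 mV, with 1.8 mM BaCl2 replacing CaCl2 in the bath.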

The next assay deals with T5, P2X1 Cys2(1-6) chimera (Homo sapiens, UniProt P51575, A118P/A137L/A141G/A151Y/D154G/DEL120-123/E128S/F152Y/G124S/G131D/I144L/I161V/INS125RVHNAT/INS150P/K127L/K136E/K138D/K140L/K148R/N153Q/P134A/Q142N/R139M/S130A/T133V/T155P/V156S).
T5 sequence (P51575 with tags, fused parts or gaps A118P/DEL120-123/G124S/INS125RVHNAT/K127L/E128S/S130A/G131D/T133V/P134A/K136E/A137L/K138D/R139M/K140L/A141G/Q142N/I144L/K148R/INS150P/A151Y/F152Y/N153Q/D154G/T155P/V156S/I161V): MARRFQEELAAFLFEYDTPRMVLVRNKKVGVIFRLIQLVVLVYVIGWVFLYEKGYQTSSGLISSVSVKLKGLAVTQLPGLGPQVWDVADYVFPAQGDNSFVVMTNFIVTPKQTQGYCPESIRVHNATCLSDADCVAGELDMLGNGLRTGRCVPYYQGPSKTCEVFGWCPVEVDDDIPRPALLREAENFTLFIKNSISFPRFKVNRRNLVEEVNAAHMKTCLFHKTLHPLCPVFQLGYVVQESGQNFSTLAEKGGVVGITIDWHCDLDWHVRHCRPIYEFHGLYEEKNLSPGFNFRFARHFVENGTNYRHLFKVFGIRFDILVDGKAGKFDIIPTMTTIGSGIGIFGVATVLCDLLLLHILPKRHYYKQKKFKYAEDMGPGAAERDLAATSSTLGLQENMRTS
Briefly: Two-electrode voltage clamp, chimera P2X1 Cys2. To be noted: P2X1 Cys2(1-6). The class given is cell-based.

For another assay, the system named is P2X1 Del mutant receptor. Briefly: Two-electrode voltage clamp, deletion mutant P2X1 Del. The assay is classed as cell-based, human. To be noted: ATP 100 µM, up to 10 mM. A digest of the protocol:
as §1

Take `Nc1ncnc2c1ncn2[C@@H]1O[C@H](COP(=O)(O)OP(=O)(O)OP(=O)(O)O)[C@@H](O)[C@H]1O` [ATP]: the Decay of current result at human P2X2 receptor WT (100 µM ATP, 3 s application) is given as “no decay at end of 3 s pulse”. For the same compound, the EC50 (commonly the concentration giving half of the maximal effect) is around 10 µM on human P2X2 receptor WT (read-out: ATP EC50); around 0.75 µM on human P2X1 receptor WT (read-out: ATP EC50, P2X1 WT); 3.87 µM in assay [1]; 100 to 500 µM in assay [2]; around 3 µM on P2X1 Cys2(1-6) chimera (read-out: ATP EC50). Besides, the “Decay Time” value on human P2X1 receptor WT (P2X1 WT, 100% to 50% decay of current) is 495 ± 45 ms; at P2X1 Cys2(1-6) chimera (100% to 50% decay), 1305 ± 176 ms. Moreover, the “Peak amplitude of inward current” value on human P2X1 receptor WT (WT P2X1, ATP 100 µM, n = 12) is −9188 ± 590 nA. Further, the figures for the ATP-evoked current result on DelD P2X1 receptor and with P2X1 Del mutant receptor were “little or no response” and “barely detectable inward currents; also recorded: ineffective”, respectively.
